Test system: MCF7
Assay: Cytotoxicity against human MCF7cells after 72 hrs by SRB assay
Type: functional, cell-based
Conditions: MCF7, 72 h

Compound	IC50 [µM]
CC(C)(C)OC(=O)O[C@H]1C[C@H](n2cc(F)c(=O)[nH]c2=O)O[C@@H]1CO	64.2
CCNP(=O)(OC[C@H]1O[C@@H](n2cc(F)c(=O)[nH]c2=O)C[C@@H]1OC(=O)OC(C)(C)C)Oc1ccc(Cl)cc1 (some centres undefined)	1.42
CC(C)(C)OC(=O)O[C@H]1C[C@H](n2cc(F)c(=O)[nH]c2=O)O[C@@H]1COP(=O)(NCC(F)(F)F)Oc1ccc(Cl)cc1 (some centres undefined)	4.05
C=CCNP(=O)(OC[C@H]1O[C@@H](n2cc(F)c(=O)[nH]c2=O)C[C@@H]1O)Oc1ccc(Cl)cc1 (some centres undefined)	94.5

Test system: 143B
Assay: Cytotoxicity against human thymidine kinase deficient 143B cells after 72 hrs by SRB assay
Type: functional, cell-based
Conditions: not given
How it was run: (§1)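 SRB protein-stain assay. Cells were seeded at about 10,000 per well and grown 24 h to a partial monolayer. They were then exposed for 72 h at 37 °C (5% CO2, 90% RH) to six concentrations: 0.1, 0.2, 1, 2, 10 and 20 µM. Final DMSO was ≤0.1%. Cells were TCA-fixed and stained with 0.4% SRB, and OD was read at 490 nm. Survival was expressed versus untreated cells. Cytarabine served as internal standard, with three experiments.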

Compound	IC50 [µM]
Nc1ccn([C@@H]2O[C@H](CO)[C@@H](O)[C@@H]2O)c(=O)n1 [CYTARABINE]	16.9
O=c1[nH]c(=O)n([C@H]2C[C@H](O)[C@@H](CO)O2)cc1F [FLOXURIDINE]	14.1
CC(C)(C)OC(=O)O[C@H]1C[C@H](n2cc(F)c(=O)[nH]c2=O)O[C@@H]1CO	47
O=c1[nH]cc(F)c(=O)[nH]1 [FLUOROURACIL]	16.3
CCNP(=O)(OC[C@H]1O[C@@H](n2cc(F)c(=O)[nH]c2=O)C[C@@H]1OC(=O)OC(C)(C)C)Oc1ccc(Cl)cc1 (some centres undefined)	9.11
CC(C)(C)OC(=O)O[C@H]1C[C@H](n2cc(F)c(=O)[nH]c2=O)O[C@@H]1COP(=O)(NCC(F)(F)F)Oc1ccc(Cl)cc1 (some centres undefined)	2.01

Test system: KB
Assay: Cytotoxicity against human KB cells after 72 hrs by SRB assay
Type: functional, cell-based
Conditions: not given
How it was run: as §1

Compound	IC50 [µM]
CC(C)(C)OC(=O)O[C@H]1C[C@H](n2cc(F)c(=O)[nH]c2=O)O[C@@H]1CO	75.9
CCNP(=O)(OC[C@H]1O[C@@H](n2cc(F)c(=O)[nH]c2=O)C[C@@H]1OC(=O)OC(C)(C)C)Oc1ccc(Cl)cc1 (some centres undefined)	3.37
CC(C)(C)OC(=O)O[C@H]1C[C@H](n2cc(F)c(=O)[nH]c2=O)O[C@@H]1COP(=O)(NCC(F)(F)F)Oc1ccc(Cl)cc1 (some centres undefined)	14.6
C=CCNP(=O)(OC[C@H]1O[C@@H](n2cc(F)c(=O)[nH]c2=O)C[C@@H]1O)Oc1ccc(Cl)cc1 (some centres undefined)	38.7

Test system: not listed separately
Assay: Cytotoxicity against HDF cells after 72 hrs by SRB assay
Type: cell-based
Conditions: Homo sapiens

Compound	IC50 [µM]
Nc1ccn([C@@H]2O[C@H](CO)[C@@H](O)[C@@H]2O)c(=O)n1 [CYTARABINE]	4.99
O=c1[nH]c(=O)n([C@H]2C[C@H](O)[C@@H](CO)O2)cc1F [FLOXURIDINE]	13.1
CC(C)(C)OC(=O)O[C@H]1C[C@H](n2cc(F)c(=O)[nH]c2=O)O[C@@H]1CO	> 100
O=c1[nH]cc(F)c(=O)[nH]1 [FLUOROURACIL]	7.02
CCNP(=O)(OC[C@H]1O[C@@H](n2cc(F)c(=O)[nH]c2=O)C[C@@H]1OC(=O)OC(C)(C)C)Oc1ccc(Cl)cc1 (some centres undefined)	6.02
CC(C)(C)OC(=O)O[C@H]1C[C@H](n2cc(F)c(=O)[nH]c2=O)O[C@@H]1COP(=O)(NCC(F)(F)F)Oc1ccc(Cl)cc1 (some centres undefined)	37.1
C=CCNP(=O)(OC[C@H]1O[C@@H](n2cc(F)c(=O)[nH]c2=O)C[C@@H]1O)Oc1ccc(Cl)cc1 (some centres undefined)	92.1

Test system: HeLa
Assay: Cytotoxicity against human HeLa cells after 72 hrs by SRB assay
Type: functional, cell-based
Conditions: not given
How it was run: as §1

Compound	IC50 [µM]
CC(C)(C)OC(=O)O[C@H]1C[C@H](n2cc(F)c(=O)[nH]c2=O)O[C@@H]1CO	63.5
CCNP(=O)(OC[C@H]1O[C@@H](n2cc(F)c(=O)[nH]c2=O)C[C@@H]1OC(=O)OC(C)(C)C)Oc1ccc(Cl)cc1 (some centres undefined)	2.66
CC(C)(C)OC(=O)O[C@H]1C[C@H](n2cc(F)c(=O)[nH]c2=O)O[C@@H]1COP(=O)(NCC(F)(F)F)Oc1ccc(Cl)cc1 (some centres undefined)	14.6
C=CCNP(=O)(OC[C@H]1O[C@@H](n2cc(F)c(=O)[nH]c2=O)C[C@@H]1O)Oc1ccc(Cl)cc1 (some centres undefined)	89.3

Test system: MCF7
Assay: Selectivity index, ratio of IC50 for HDF cells to IC50 for human MCF7 cells
Type: functional
Conditions: not given
How it was run: (§2)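 SI is calculated as the IC50 in normal human dermal fibroblasts (HDF) divided by the IC50 in the respective cancer line. Both values come from 72 h SRB assays. SD is from three independent experiments.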

Compound	Ratio IC50
Nc1ccn([C@@H]2O[C@H](CO)[C@@H](O)[C@@H]2O)c(=O)n1 [CYTARABINE]	1.31
O=c1[nH]c(=O)n([C@H]2C[C@H](O)[C@@H](CO)O2)cc1F [FLOXURIDINE]	1.07
O=c1[nH]cc(F)c(=O)[nH]1 [FLUOROURACIL]	1.08
CCNP(=O)(OC[C@H]1O[C@@H](n2cc(F)c(=O)[nH]c2=O)C[C@@H]1OC(=O)OC(C)(C)C)Oc1ccc(Cl)cc1 (some centres undefined)	4.24

Test system: MCF7
Assay: Potency index, ratio of IC50 for 5-fluoro-2'-deoxyuridine to IC50 for test compound for cytotoxicity against human MCF7cells after 72 hrs by SRB assay
Type: functional
Conditions: not given

Compound	Ratio IC50
CCNP(=O)(OC[C@H]1O[C@@H](n2cc(F)c(=O)[nH]c2=O)C[C@@H]1OC(=O)OC(C)(C)C)Oc1ccc(Cl)cc1 (some centres undefined)	9

Test system: HeLa
Assay: Selectivity index, ratio of IC50 for HDF cells to IC50 for human HeLa cells
Type: functional
Conditions: not given
How it was run: as §2

Compound	Ratio IC50
Nc1ccn([C@@H]2O[C@H](CO)[C@@H](O)[C@@H]2O)c(=O)n1 [CYTARABINE]	1.41
O=c1[nH]c(=O)n([C@H]2C[C@H](O)[C@@H](CO)O2)cc1F [FLOXURIDINE]	2.01
O=c1[nH]cc(F)c(=O)[nH]1 [FLUOROURACIL]	1.13
CCNP(=O)(OC[C@H]1O[C@@H](n2cc(F)c(=O)[nH]c2=O)C[C@@H]1OC(=O)OC(C)(C)C)Oc1ccc(Cl)cc1 (some centres undefined)	2.26

Test system: 143B
Assay: Cytotoxicity against human 143B cells after 72 hrs by SRB assay
Type: functional, cell-based
Conditions: not given
How it was run: as §1

Compound	IC50 [µM]
Nc1ccn([C@@H]2O[C@H](CO)[C@@H](O)[C@@H]2O)c(=O)n1 [CYTARABINE]	2.06
O=c1[nH]c(=O)n([C@H]2C[C@H](O)[C@@H](CO)O2)cc1F [FLOXURIDINE]	6.02
CC(C)(C)OC(=O)O[C@H]1C[C@H](n2cc(F)c(=O)[nH]c2=O)O[C@@H]1CO	18
O=c1[nH]cc(F)c(=O)[nH]1 [FLUOROURACIL]	13
CCNP(=O)(OC[C@H]1O[C@@H](n2cc(F)c(=O)[nH]c2=O)C[C@@H]1OC(=O)OC(C)(C)C)Oc1ccc(Cl)cc1 (some centres undefined)	4.4
CC(C)(C)OC(=O)O[C@H]1C[C@H](n2cc(F)c(=O)[nH]c2=O)O[C@@H]1COP(=O)(NCC(F)(F)F)Oc1ccc(Cl)cc1 (some centres undefined)	0.28

Test system: not listed separately
Assay: Selectivity index, ratio of IC50 for HDF cells to IC50 for human KB cells
Type: functional
Conditions: not given
How it was run: as §2

Compound	Ratio IC50
Nc1ccn([C@@H]2O[C@H](CO)[C@@H](O)[C@@H]2O)c(=O)n1 [CYTARABINE]	1.23
O=c1[nH]c(=O)n([C@H]2C[C@H](O)[C@@H](CO)O2)cc1F [FLOXURIDINE]	1.5
O=c1[nH]cc(F)c(=O)[nH]1 [FLUOROURACIL]	1.45
CCNP(=O)(OC[C@H]1O[C@@H](n2cc(F)c(=O)[nH]c2=O)C[C@@H]1OC(=O)OC(C)(C)C)Oc1ccc(Cl)cc1 (some centres undefined)	1.79

Test system: HepG2
Assay: Cytotoxicity against human HepG2 cells after 72 hrs by SRB assay
Type: functional, cell-based
Conditions: HepG2, 72 h

Compound	IC50 [µM]
Nc1ccn([C@@H]2O[C@H](CO)[C@@H](O)[C@@H]2O)c(=O)n1 [CYTARABINE]	2.86
O=c1[nH]c(=O)n([C@H]2C[C@H](O)[C@@H](CO)O2)cc1F [FLOXURIDINE]	8.91
CC(C)(C)OC(=O)O[C@H]1C[C@H](n2cc(F)c(=O)[nH]c2=O)O[C@@H]1CO	80.4
O=c1[nH]cc(F)c(=O)[nH]1 [FLUOROURACIL]	6.6
CCNP(=O)(OC[C@H]1O[C@@H](n2cc(F)c(=O)[nH]c2=O)C[C@@H]1OC(=O)OC(C)(C)C)Oc1ccc(Cl)cc1 (some centres undefined)	4.26
CC(C)(C)OC(=O)O[C@H]1C[C@H](n2cc(F)c(=O)[nH]c2=O)O[C@@H]1COP(=O)(NCC(F)(F)F)Oc1ccc(Cl)cc1 (some centres undefined)	18.8
C=CCNP(=O)(OC[C@H]1O[C@@H](n2cc(F)c(=O)[nH]c2=O)C[C@@H]1O)Oc1ccc(Cl)cc1 (some centres undefined)	96.7

Test system: HepG2
Assay: Selectivity index, ratio of IC50 for HDF cells to IC50 for human HepG2 cells
Type: functional
Conditions: not given
How it was run: as §2

Compound	Ratio IC50
Nc1ccn([C@@H]2O[C@H](CO)[C@@H](O)[C@@H]2O)c(=O)n1 [CYTARABINE]	1.75
O=c1[nH]c(=O)n([C@H]2C[C@H](O)[C@@H](CO)O2)cc1F [FLOXURIDINE]	1.47
O=c1[nH]cc(F)c(=O)[nH]1 [FLUOROURACIL]	1.06
CCNP(=O)(OC[C@H]1O[C@@H](n2cc(F)c(=O)[nH]c2=O)C[C@@H]1OC(=O)OC(C)(C)C)Oc1ccc(Cl)cc1 (some centres undefined)	1.41

Test system: 143B
Assay: Selectivity index, ratio of IC50 for HDF cells to IC50 for human 143B cells
Type: functional
Conditions: not given
How it was run: as §2

Compound	Ratio IC50
Nc1ccn([C@@H]2O[C@H](CO)[C@@H](O)[C@@H]2O)c(=O)n1 [CYTARABINE]	2.42
O=c1[nH]c(=O)n([C@H]2C[C@H](O)[C@@H](CO)O2)cc1F [FLOXURIDINE]	2.17
O=c1[nH]cc(F)c(=O)[nH]1 [FLUOROURACIL]	0.54
CCNP(=O)(OC[C@H]1O[C@@H](n2cc(F)c(=O)[nH]c2=O)C[C@@H]1OC(=O)OC(C)(C)C)Oc1ccc(Cl)cc1 (some centres undefined)	1.37

Reference: ChEMBL document CHEMBL3784993, “Synthesis and anticancer activity of some 5-fluoro-2'-deoxyuridine phosphoramidates” (Bioorg Med Chem, 2016)
